Experiments:
[1] = target: T1, Autotaxin (Homo sapiens, UniProt Q13822); assay: Inhibition of C-terminal FLAG tagged human recombinant ATX expressed in insect sf9 cells at 10 uM using FS-3 as substrate measured every 2 mins for 60 mins by FRET assay
Summary of the method: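 10 μM compound with 10 nM human FLAG-fusion ATX in pH 8.0 Tris buffer (30 μM BSA, 1 mM CaCl2, 1 mM MgCl2, 5 mM KCl, 140 mM NaCl) and 1 μM FS-3. Fluorescence at ex 485/em 520 nm read every 2 min for 60 min at 37 °C. Normalized to no-ATX (0%) and ATX without compound (100%). Triplicate.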

[2] = target: T1, Autotaxin; assay: Inhibition of C-terminal FLAG tagged human recombinant ATX expressed in insect sf9 cells at 10 uM using pNP-TMP as substrate measured every 2 mins for 60 mins by absorbance

For `CCN1CCN(c2cc(C)c3ccc(Cl)cc3n2)CC1`, the inhibition [1] was 14.2%.

`CCOC(=O)c1c(C)[nH]c(C(=O)OCC(=O)NCc2ccco2)c1C` showed an inhibition [1] of 15.6%.

`CON1CC/C(=C\c2cc(C(C)(C)C)c3c(c2)C(C)(C)CO3)C1=O` showed an inhibition [1] of 30.3%.

`O=C(O)c1ccccc1N1CCN(C(=O)COc2ccccc2F)CC1` gave an inhibition [2] of -5.7% and an inhibition [1] of -7.6%.

With `CCc1cc2c(cc(C(=O)NCCc3ccc(OC)c(OC)c3)n2C)s1` the inhibition [1] was 35.1%.

For `CCc1nc(C)cc(NCC(=O)C2(O)CC3(C)CCC4C5C=CC(=O)C=C5CCC45C3C25)c1O` (stereo not drawn), the inhibition [1] was 17.5%.

`O=C(Nc1ccccc1)N1CC(O)C(N2CCN(Cc3ccccc3)CC2)C1` (stereo not drawn) showed an inhibition [1] of 2.55%.

With `COc1ccc2oc(C(=O)NCCNC(=O)C3C(C=C(C)C)C3(C)C)cc2c1` (stereo not drawn) the inhibition [1] was 25.5%.

`O=C(O)c1ccc(N2CCN(C(=O)COc3cccc(C(F)(F)F)c3)CC2)cc1` was tested, and the inhibition [1] was 43%.

`CCCCOc1ccc(S(=O)(=O)N2CC(NCc3ccco3)CC2C(=O)CNO)cc1` (stereo not drawn) showed an inhibition [1] of 38%.

For `O=C(COc1cccc(F)c1)N1CCN(c2ccccc2[N+](=O)[O-])CC1`, the inhibition [2] was 18.2% and the inhibition [1] was 39.5%.

In the case of `CCOc1ccc(N2C(=O)/C(=C3\C(=O)Nc4ccc(Br)cc43)SC2=S)cc1`, the inhibition [1] is reported as -3.35%.

`O=C1N=C(Nc2ccccc2)SC1Cc1ccc(-c2cccc(Br)c2)o1` (stereo not drawn) showed an inhibition [1] of -0.74%.

For `Cc1cc(C)c(C)c(S(=O)(=O)N2CCN(c3ncnc4sc(C)c(C)c34)CC2)c1C`, the inhibition [1] was 19.8%.

`CC(C)/C=C/C(=O)N1CCN(C(=O)C2CCC3C4CC=C5CC(O)CCC5(C)C4CCC23C)CC1` (stereo not drawn) gave an inhibition [1] of 13.3%.

`Cc1oc(C(C)(C)C)cc1C(=O)NCCNC(=O)c1cc(C(C)(C)C)oc1C` gave an inhibition [1] of 7.68%.

Molecule `Clc1ccc(Cl)c2c1CC(N1CCN(c3ncccn3)CC1)S2` (stereo not drawn) has an inhibition [1] of 9.03%.

Molecule `Cn1ncc(Cl)c1C(=O)NC1CCC(C(C)(C)C)CC1` (stereo not drawn) has an inhibition [1] of 15%.

With `Cc1cc(NC(=O)CSc2nc3sc4c(c3c(=O)[nH]2)CCC(C(C)(C)C)C4)no1` (stereo not drawn) the inhibition [1] was 15.4%.

`COc1cc(C(=O)Nc2ccc(C(C)=O)cc2)c(Br)c(OC)c1OC` showed an inhibition [1] of 16.9%.

Molecule `O=C(O)c1ccc(N2CCN(C(=O)COc3ccccc3F)CC2)cc1` has an inhibition [1] of 6.1%.

With `O=C(COc1ccc(F)cc1)N1CCN(c2ccccc2[N+](=O)[O-])CC1` the inhibition [2] was 19.9% and the inhibition [1] was 42.4%.

`Cc1nc(N2CCN(c3ccccc3F)CC2)c2c(C)c(C)sc2n1` showed an inhibition [1] of -2.48%.

`Cc1cc(C(=O)CSc2ccc(Cl)cc2)cc(C)c1OC(=O)N(C)C` gave an inhibition [1] of 6.06%.

`CCCCCCCCCCCC[N+](C)(C)CC(O)C(O)C(O)C(O)CO` (stereo not drawn) gave an inhibition [1] of 36.7%.

`COc1ccc(/C=N/c2cc(C)ccc2C)cc1OC` gave an inhibition [1] of -2.55%.

`CC[n+]1c(Cc2nn3c(C)cc(C)nc3[n+]2CC)nn2c(C)cc(C)nc21` gave an inhibition [1] of 2.48%.

In the case of `Cn1cc(Cl)c(C2NN=C(SCC(=O)Nc3ccc(C(C)(C)C)cc3)S2)n1` (stereo not drawn), the inhibition [1] is reported as 43.4%.

With `O=C(O)c1ccc(N2CCN(C(=O)COc3cccc(F)c3)CC2)cc1` the inhibition [1] was 32.3%.

`Cc1c(Br)cc(C(=O)OCC(=O)c2ccccc2)c(C)c1C` showed an inhibition [1] of 6.54%.

`CCCCC(CC)C(=O)Nc1nnc(C2CCCCC2)s1` (stereo not drawn) gave an inhibition [1] of 7.68%.

`N#C/C(=C\c1ccc(-c2cc([N+](=O)[O-])ccc2Cl)o1)C(=O)Nc1ccccc1C(=O)O` was tested, and the inhibition [1] was 3.59%.

`C=C(C)c1cccc(C(C)(C)NC(=O)N2CCN(C(=O)OCC)CC2)c1` showed an inhibition [1] of 10.5%.

`CC(C)COc1cnc(SSc2ncc(OCC(C)C)cn2)nc1` was tested, and the inhibition [1] was 20.6%.

For `O=C(COc1ccccc1F)N1CCN(c2cccc([N+](=O)[O-])c2)CC1`, the inhibition [1] was 15.2%.

In the case of `CSc1cccc2c(C)cc(N3CCN(c4ccc(F)cc4)CC3)nc12`, the inhibition [1] is reported as 9.17%.

In the case of `COc1ccc(/C(N)=N/OC(=O)COc2ccc(C(C)(C)C)cc2Br)cc1OC`, the inhibition [1] is reported as 6.68%.

Work on `O=C(COc1ccccc1Cl)N1CCN(c2ccc([N+](=O)[O-])cc2)CC1` yielded an inhibition [1] of 46.1%.

Molecule `COc1ccc(C(=O)Oc2c(Br)cc(Br)c3cccnc23)cc1` has an inhibition [1] of 0.32%.

`COc1ccccc1N1CCN(/N=C(\C)c2ccc3ccccc3c2)CC1` was tested, and the inhibition [1] was -0.74%.

In the case of `Cn1ncc2c1ncn1nc(-c3ccc(Cn4cc(Cl)cn4)o3)nc21`, the inhibition [1] is reported as -1.86%.

`Cc1cc(NC(=O)CSc2nc3sc4c(c3c(=O)[nH]2)CCC(C)C4)no1` (stereo not drawn) showed an inhibition [1] of 11%.

Work on `CC(C)CC1C(=O)NC(C)CN1C(=O)c1ccc(-c2ccccc2)cc1` (stereo not drawn) yielded an inhibition [1] of 32.8%.

With `Cc1ccc2cc3c(nc2c1)sc1c(SCC(=O)NCc2ccco2)ncnc13` the inhibition [1] was 13.4%.

`CCCCOCCCNc1cc(-c2cccc(C)c2)ncn1` was tested, and the inhibition [1] was 9.16%.

`CC(C)(C)CN(Cc1cccc(CN)c1)C(=O)c1ccc(-c2ccc(F)cc2)nc1` gave an inhibition [1] of 19.8 to 42.8%.

Work on `Cc1ccc2cc(C#N)c(N3CCCN(C(=O)c4ccc(F)cc4F)CC3)nc2c1` yielded an inhibition [1] of 46.4%.

With `O=C(CCCc1ccc([N+](=O)[O-])cc1)N1CCN(c2ccccc2F)CC1` the inhibition [1] was 25.6%.

`COC(=O)c1sc(NC(=O)c2cc(C)ccc2Cl)c(C#N)c1C` was tested, and the inhibition [1] was -2.35%.

`Cn1ncc2c(Cl)nc(-c3cc4cc([N+](=O)[O-])ccc4o3)nc21` gave an inhibition [1] of -0.99%.

Molecule `O=S(=O)(c1ccc(OC(F)(F)F)cc1)N1CCC(N2CCN(c3ccccc3F)CC2)CC1` has an inhibition [1] of 8.43%.

Molecule `CCc1ccc(OCC(=O)Nc2ccc(-c3nc4ccccc4o3)cc2)cc1` has an inhibition [1] of 34.7%.

Molecule `CCOc1ccc(N2C(=O)/C(=C\c3sccc3C)C(C(=O)OC)=C2C)cc1` has an inhibition [1] of 4.09%.

`Cc1ccc(SCC(=O)Nc2ccc(C(=O)NC(C)(C)C)cc2)cc1` gave an inhibition [1] of 8.67%.

Molecule `COc1ccc(N2C(=O)/C(=C/c3ccc(O)c([N+](=O)[O-])c3)SC2=S)cc1` has an inhibition [1] of 4.83%.

`CCCC#CC(=O)NCC(=O)Nc1ccc2c3c(cccc13)-c1ccccc1-2` gave an inhibition [1] of 6.06%.

`Cc1nn(-c2ccccc2)c(O)c1/N=C1\C(=O)N(C)c2ccc(Br)cc21` showed an inhibition [1] of 1.44%.

`CC(C)(C)c1ccc(NC(=O)COC(=O)c2ccc([N+](=O)[O-])s2)cc1` was tested, and the inhibition [1] was 10.7%.

Work on `CC(C)c1ccc(NC(=O)c2cc([N+](=O)[O-])ccc2Cl)cc1` yielded an inhibition [1] of 12.1%.

Molecule `C=C(Br)C(=O)N1CCN(C(=O)CCSc2ccc3ccccc3c2)CC1` has an inhibition [1] of 46.4%.

Work on `Cc1cc(C(F)(F)F)nc2sc3c(c12)NC(c1c(Br)cnn1C)NC3=O` (stereo not drawn) yielded an inhibition [1] of -1.36%.

With `CC1=NC(c2cccc(C)c2)C(O)=C1/C=C1/C(=O)N(c2ccc(C)cc2C)N=C1C` (stereo not drawn) the inhibition [1] was 10.5%.

With `Cc1ccccc1Nc1nc(C2(C)CC3(CC(COCC(C)C)OC3=O)C(=O)O2)cs1` (stereo not drawn) the inhibition [1] was 40.8%.

For `O=C(c1ccco1)N1CCN(C(=O)C2CCCN2C(=O)CC2C=CCC2)CC1` (stereo not drawn), the inhibition [1] was 5.7%.

In the case of `COC(CNCc1cc(Cl)c(CNCC(OC)OC)cc1Cl)OC`, the inhibition [1] is reported as 18.6%.

For `O=c1/c(=C/C=C/c2ccc([N+](=O)[O-])o2)sc2nc3ccccc3n12`, the inhibition [1] was 5.82%.

`Cc1cc(OCC(=O)Nc2ccc(-c3nc4ncccc4o3)cc2)ccc1Cl` gave an inhibition [1] of 4.63%.

`CCC(C)c1ccc(OCC(=O)Nc2cc(OC)c(OC)cc2C(=O)O)cc1` (stereo not drawn) was tested, and the inhibition [1] was -8.29%.

In the case of `CC(C)(C)CN(Cc1cccc(CN)c1)C(=O)c1ccc(-c2ccccc2)nc1`, the inhibition [1] is reported as 32.5%.

Work on `Cc1c(Cl)c(-c2nnc(NCC(C)C)s2)nn1C` yielded an inhibition [1] of 7.92%.

`COc1ccc(C2OCC3OC(OC)C(O)C(O)C3O2)cc1OCc1ccccc1` (stereo not drawn) gave an inhibition [1] of -4.83%.

For `CN(C)CCCCN(CCCN(C)C)Cc1cccc2ccccc12`, the inhibition [1] was 36.2%.

`CCc1ccc2c(c1)c1nnc(SCC(=O)Nc3nnc(C(C)C)s3)nc1n2C` was tested, and the inhibition [1] was 21.7%.

Work on `O=S(=O)(c1cc(-c2ccon2)cs1)N1CCN(Cc2ccc3c(c2)OCO3)CC1` yielded an inhibition [1] of 13.4%.

`O=C(COc1ccccc1F)N1CCN(c2ccc([N+](=O)[O-])cc2)CC1` was tested, and the inhibition [1] was 35.2%.

— ChEMBL document CHEMBL4431364, “Discovery and synthetic optimization of a novel scaffold for hydrophobic tunnel-targeted autotaxin inhibition” (Bioorg Med Chem, 2016)
